Data: ChEMBL document CHEMBL1133968, “Glutamyl-gamma-boronate inhibitors of bacterial Glu-tRNA(Gln) amidotransferase” (Bioorg Med Chem Lett, 2001)
In brackets after ≈: the same amount, converted by molar mass.

What was measured:
[1] = target: T1, Aspartyl/glutamyl-tRNA(Asn/Gln) amidotransferase subunit A (Streptococcus pyogenes serotype M1, UniProt Q99YC0); assay: In vitro inhibitory concentration against transferase activity of bacterial Glu-tRNA-Gln […] (Glu-AdT)
Procedure, shortened: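 S. pyogenes Glu-AdT, Gln-dependent transferase reaction. Substrates were Glu-tRNAGln at >10×Km, ATP at 2×Km and Gln at 0.5×Km. Inhibitor titrated over […]. Enzyme pre-incubated 15 min with inhibitor, Glu-tRNAGln and ATP, then started with Gln. Buffer was 50 mM HEPES, 25 mM MgCl₂, 15 mM KCl, 1% DMSO, pH 7. IC50 determined in duplicate.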

[2] = target: T1, Aspartyl/glutamyl-tRNA(Asn/Gln) amidotransferase subunit A; assay: In vitro inhibitory concentration against Glutaminase activity of bacterial Glu-tRNA-Gln […] (Glu-AdT)
Procedure, shortened: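 S. pyogenes Glu-AdT, glutaminase-only reaction with no ATP or tRNA. Gln at 2×Km. Inhibitor titrated over […]. Enzyme pre-incubated 15 min with inhibitor, then started with Gln. Reaction buffer was 50 mM HEPES, 25 mM MgCl₂, 15 mM KCl, 1% DMSO, pH 7. IC50 determined in duplicate.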

[3] = Tested for mammalian cellular toxicity expressed as IC50; type: functional
Staphylococcus aureus [4] = assay: Tested for minimal growth inhibitory concentration against Staphylococcus aureus ATCC 25923; type: functional
Staphylococcus carnosus = assay: Tested for minimal growth inhibitory concentration against Staphylococcus carnosus ATCC 51365; type: functional
Enterococcus faecalis = assay: Tested for minimal growth inhibitory concentration against […] ATCC 29212; type: functional
Streptococcus pyogenes = assay: Tested for minimal growth inhibitory concentration against Streptococcus pyogenes ATCC 13709; type: functional
[5] = tested on: Staphylococcus epidermidis; assay: Tested for minimal growth inhibitory concentration against Staphylococcus epidermidis ATCC 12228; type: functional
[6] = tested on: Staphylococcus epidermidis; assay: Tested for minimal growth inhibitory concentration against Staphylococcus epidermidis ATCC 51625; type: functional
Escherichia coli [7] = assay: Minimum inhibitory concentration against Escherichia coli strain tolC; type: functional
Staphylococcus aureus [8] = assay: Tested for minimal growth inhibitory concentration against Staphylococcus aureus ATCC 29213; type: functional
Streptococcus pneumoniae = assay: Tested for minimal growth inhibitory concentration against Streptococcus pneumoniae ATCC 49619; type: functional
Helicobacter pylori = assay: Tested for minimal growth inhibitory concentration against Helicobacter pylori ATCC 43629; type: functional
Procedure, shortened: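 Broth dilution in Brain–Heart Infusion broth with 0.25% yeast extract and 10% horse serum. Inoculum was 6×10⁵ CFU per well, incubated 72 h at 37 °C under 10% CO₂. Highest concentration tested was 64. NCCLS-recommended control antibiotics tracked strain performance.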

Escherichia coli [9] = assay: Minimum inhibitory concentration against Escherichia coli strain SM101; type: functional
Staphylococcus aureus [10] = assay: Tested for minimal growth inhibitory concentration against Staphylococcus aureus ATCC 4330; type: functional

T1 sequence (Q99YC0 whole entry, looked up): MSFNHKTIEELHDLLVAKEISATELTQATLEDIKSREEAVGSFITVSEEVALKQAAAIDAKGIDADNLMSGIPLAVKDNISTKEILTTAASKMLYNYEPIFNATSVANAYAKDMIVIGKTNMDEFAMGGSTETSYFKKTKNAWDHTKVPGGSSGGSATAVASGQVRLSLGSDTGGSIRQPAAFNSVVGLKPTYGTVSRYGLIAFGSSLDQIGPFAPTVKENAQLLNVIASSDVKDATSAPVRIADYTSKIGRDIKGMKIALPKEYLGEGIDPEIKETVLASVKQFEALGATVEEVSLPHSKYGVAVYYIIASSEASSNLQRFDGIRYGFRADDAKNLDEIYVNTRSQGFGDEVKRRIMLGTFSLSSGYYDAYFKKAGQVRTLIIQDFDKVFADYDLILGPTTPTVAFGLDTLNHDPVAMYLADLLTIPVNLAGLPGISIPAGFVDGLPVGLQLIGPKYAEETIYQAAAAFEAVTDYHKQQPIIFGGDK

| SMILES | IC50 [1] [µM] | IC50 [2] [µM] | IC50 [3] [µM] | MIC (Staphylococcus aureus [4]) [µg/mL] | MIC (Staphylococcus carnosus) [µg/mL] | MIC (Enterococcus faecalis) [µg/mL] | MIC (Streptococcus pyogenes) [µg/mL] | MIC [5] [µg/mL] | MIC [6] [µg/mL] | MIC (Escherichia coli [7]) [µg/mL] | MIC (Staphylococcus aureus [8]) [µg/mL] | MIC (Streptococcus pneumoniae) [µg/mL] | MIC (Helicobacter pylori) [µg/mL] | MIC (Escherichia coli [9]) [µg/mL] | MIC (Staphylococcus aureus [10]) [µg/mL] |
| --- | --- | --- | --- | --- | --- | --- | --- | --- | --- | --- | --- | --- | --- | --- | --- |
| CC1(C)C2CC[C@]3(C)OB(CC[C@H](N)C(=O)NS(=O)(=O)C(F)(F)F)O[C@]13C2 | 4.7 | 55 |  |  |  |  |  |  |  |  |  |  |  |  |  |
| CN[C@@H](CCB1O[C@@]2(C)CCC3C[C@@]2(O1)C3(C)C)C(=O)O | 1.1 |  |  |  |  |  |  |  |  |  |  |  |  |  |  |
| COC(=O)[C@@H](N)CCB1O[C@@]2(C)CCC3C[C@@]2(O1)C3(C)C | 0.07 | 1.5 | > 100 | > 64 | > 64 | 4 (≈ 13.6 µM) | 8 (≈ 27.1 µM) | > 64 | > 64 | > 64 | > 64 | 2 (≈ 6.78 µM) | 64 (≈ 217 µM) | > 64 | > 64 |
| CC1(C)C2CC[C@]3(C)OB(CC[C@H](N)C(=O)NS(=O)(=O)c4ccc(N)cc4)O[C@]13C2 | 10 | > 80 |  |  |  |  |  |  |  |  |  |  |  |  |  |
| CNC(=O)[C@@H](N)CCB1O[C@@]2(C)CCC3C[C@@]2(O1)C3(C)C | 35 | > 80 | > 100 |  |  | > 64 | 32 (≈ 109 µM) |  |  | 64 (≈ 218 µM) | > 64 | 32 (≈ 109 µM) | > 64 | 64 (≈ 218 µM) |  |
| COC(=O)[C@@H](N)CCCB1O[C@@]2(C)CCC3C[C@@]2(O1)C3(C)C | > 20 | > 80 |  |  |  |  |  |  |  |  |  |  |  |  |  |
| COC(=O)[C@@H](N)CCB(O)O | 0.05 | 1.3 | > 100 | > 64 | > 64 | 3 (≈ 18.6 µM) | 6 (≈ 37.3 µM) | > 64 | > 64 | > 64 | > 64 | 2 (≈ 12.4 µM) | 32 (≈ 199 µM) | > 64 | > 64 |
| CC(=O)N[C@@H](CCB1O[C@@]2(C)CCC3C[C@@]2(O1)C3(C)C)C(=O)O | > 20 | > 80 |  |  |  |  |  |  |  |  |  |  |  |  |  |
| CC1(C)C2CC[C@]3(C)OB(CCC(N)CC(=O)O)O[C@]13C2 (some centres not stated) | 6.5 |  |  |  |  |  |  |  |  |  |  |  |  |  |  |
| CC1(C)C2CC[C@]3(C)OB(CC[C@H](N)C(=O)NS(=O)(=O)c4ccccc4)O[C@]13C2 | 20 | 40 |  |  |  |  |  |  |  |  |  |  |  |  |  |
| N[C@@H](CCB(O)O)C(=O)O | 0.1 | 1.6 | > 100 | > 64 | > 64 | 8 (≈ 54.4 µM) | 8 (≈ 54.4 µM) | > 64 | > 64 | > 64 | > 64 | 3 (≈ 20.4 µM) | 32 (≈ 218 µM) | > 64 | > 64 |
